Experimental data taken from ChEMBL document CHEMBL5137084 (J Med Chem, 2022).

How the values were obtained:
[1] = Metabolic stability of the compound in carboxylesterase 1 knockout mouse brain assessed as parent compound remaining at 10 uM measured after 1 hr in by UPLC analysis; type: ADME, tissue-based
Method in brief: (§1)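 Plasma, or liver or brain homogenised 10-fold in 0.1 M potassium phosphate buffer, from CES1−/− mice. Spiked with 10 μM prodrug (final) and shaken at 37 °C for 1 h, in triplicate. Samples at 0 and 1 h were quenched with three volumes of acetonitrile containing losartan. Intact prodrug was measured by UHPLC-orbitrap MS and expressed as % remaining, mean ± SE.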

[2] = Metabolic stability of the compound in carboxylesterase 1 knockout mouse liver assessed as parent compound remaining at 10 uM measured after 1 hr in by UPLC analysis; type: ADME, tissue-based; method in brief: as §1
[3] = Metabolic stability of the compound in carboxylesterase 1 knockout mouse plasma assessed as parent compound remaining at 10 uM measured after 1 hr in by UPLC analysis; type: ADME, cell-free; method in brief: as §1
[4] = Prodrug conversion in carboxylesterase 1 knockout C57BL/6 mouse brain assessed as increase in 2,6-Dimethoxy-4-(4-phenyl-5-thiophen-2-yl-1H-imidazol-2-yl)phenol release at 15.12 mg/kg, po administered as single dose measured after 2 hrs by LC-MS/MS analysis; type: ADME, organism-based; conditions: in vivo
[5] = Stability in carboxylesterase 1 knockout C57BL/6 mouse plasma assessed as intact compound level at 15.12 mg/kg, po administered as single dose measured upto 8 hrs by LC-MS/MS analysis; type: ADME, organism-based; conditions: read-out: Stability
[6] = Stability in carboxylesterase 1 knockout C57BL/6 mouse brain assessed as intact compound level at 15.12 mg/kg, po administered as single dose measured upto 8 hrs by LC-MS/MS analysis; type: ADME, organism-based; conditions: read-out: Stability
[7] = Tmax in carboxylesterase 1 knockout C57BL/6 mouse plasma at 15.12 mg/kg, po administered as single dose measured upto 8 hrs by LC-MS/MS analysis; type: ADME, organism-based
[8] = Tmax in carboxylesterase 1 knockout C57BL/6 mouse brain at 15.12 mg/kg, po administered as single dose measured upto 8 hrs by LC-MS/MS analysis; type: ADME, organism-based
[9] = Half life in carboxylesterase 1 knockout C57BL/6 mouse plasma at 15.12 mg/kg, po administered as single dose measured upto 8 hrs by LC-MS/MS analysis; type: ADME, organism-based
[10] = Half life in carboxylesterase 1 knockout C57BL/6 mouse brain at 15.12 mg/kg, po administered as single dose measured upto 8 hrs by LC-MS/MS analysis; type: ADME, organism-based
[11] = Prodrug conversion in carboxylesterase 1 knockout C57BL/6 mouse plasma assessed as Cmax of 2,6-Dimethoxy-4-(4-phenyl-5-thiophen-2-yl-1H-imidazol-2-yl)phenol at 15.12 mg/kg, po administered as single dose measured upto 8 hrs by LC-MS/MS analysis; type: ADME, organism-based; set-up: dose 15.12 mg/kg, time < 8 hrs, route po; conditions: in vivo
[12] = Prodrug conversion in carboxylesterase 1 knockout C57BL/6 mouse brain assessed as Cmax of 2,6-Dimethoxy-4-(4-phenyl-5-thiophen-2-yl-1H-imidazol-2-yl)phenol at 15.12 mg/kg, po administered as single dose measured upto 8 hrs by LC-MS/MS analysis; type: ADME, organism-based; set-up: dose 15.12 mg/kg, time < 8 hrs, route po; conditions: in vivo
[13] = Prodrug conversion in carboxylesterase 1 knockout C57BL/6 mouse plasma assessed as AUC of 2,6-Dimethoxy-4-(4-phenyl-5-thiophen-2-yl-1H-imidazol-2-yl)phenol at 15.12 mg/kg, po administered as single dose measured upto 8 hrs by LC-MS/MS analysis; type: ADME, organism-based; set-up: time < 8 hrs, dose 15.12 mg/kg, route po; conditions: in vivo
[14] = Prodrug conversion in carboxylesterase 1 knockout C57BL/6 mouse brain assessed as AUC of 2,6-Dimethoxy-4-(4-phenyl-5-thiophen-2-yl-1H-imidazol-2-yl)phenol at 15.12 mg/kg, po administered as single dose measured upto 8 hrs by LC-MS/MS analysis; type: ADME, organism-based; set-up: time < 8 hrs, dose 15.12 mg/kg, route po; conditions: in vivo
[15] = Drug release in carboxylesterase 1 knockout C57BL/6 mouse plasma at 10 mg/kg, po administered as single dose measured after 2 hrs by LC-MS/MS analysis; type: ADME, organism-based; conditions: in vivo, read-out: Activity
Method in brief: (§2)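 Mice are killed 2 h post-dose by CO2, with cardiac-puncture plasma and whole brain taken. After acetonitrile/losartan extraction, released parent and intact prodrug are measured by LC-MS/MS. Brain-to-plasma ratio is computed from released-parent levels; mean ± SEM.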

[16] = Drug release in carboxylesterase 1 knockout C57BL/6 mouse brain at 10 mg/kg, po administered as single dose measured after 2 hrs by LC-MS/MS analysis; type: ADME, organism-based; conditions: in vivo; method in brief: as §2
[17] = Brain to plasma ratio in carboxylesterase 1 knockout C57BL/6 mouse at 10 mg/kg, po administered as single dose measured after 2 hrs by LC-MS/MS analysis; type: ADME, organism-based; method in brief: as §2
[18] = Tmax in carboxylesterase 1 knockout C57BL/6 mouse plasma at 10 mg/kg, po administered as single dose measured upto 8 hrs by LC-MS/MS analysis; type: ADME, organism-based
Method in brief: (§3)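 Cardiac blood is spun to plasma and brains are flash frozen. Intact prodrug and released parent are quantified by LC-MS/MS against matrix-matched standards. Parameters come from non-compartmental analysis; mean ± SEM.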

[19] = Tmax in carboxylesterase 1 knockout C57BL/6 mouse brain at 10 mg/kg, po administered as single dose measured upto 8 hrs by LC-MS/MS analysis; type: ADME, organism-based; method in brief: as §3
[20] = Half life in carboxylesterase 1 knockout C57BL/6 mouse plasma at 10 mg/kg, po administered as single dose measured upto 8 hrs by LC-MS/MS analysis; type: ADME, organism-based; method in brief: as §3
[21] = Half life in carboxylesterase 1 knockout C57BL/6 mouse brain at 10 mg/kg, po administered as single dose measured upto 8 hrs by LC-MS/MS analysis; type: ADME, organism-based; method in brief: as §3
[22] = Cmax in carboxylesterase 1 knockout C57BL/6 mouse plasma at 10 mg/kg, po administered as single dose measured upto 8 hrs by LC-MS/MS analysis; type: ADME, organism-based; set-up: time < 8 hrs, dose 10 mg/kg, route po; conditions: in vivo; method in brief: as §3
[23] = Cmax in carboxylesterase 1 knockout C57BL/6 mouse brain at 10 mg/kg, po administered as single dose measured upto 8 hrs by LC-MS/MS analysis; type: ADME, organism-based; set-up: time < 8 hrs, dose 10 mg/kg, route po; conditions: in vivo; method in brief: as §3
[24] = AUC in carboxylesterase 1 knockout C57BL/6 mouse plasma at 10 mg/kg, po administered as single dose measured upto 8 hrs by LC-MS/MS analysis; type: ADME, organism-based; set-up: time < 8 hrs, dose 10 mg/kg, route po; conditions: in vivo; method in brief: as §3
[25] = AUC in carboxylesterase 1 knockout C57BL/6 mouse brain at 10 mg/kg, po administered as single dose measured upto 8 hrs by LC-MS/MS analysis; type: ADME, organism-based; set-up: time < 8 hrs, dose 10 mg/kg, route po; conditions: in vivo; method in brief: as §3
[26] = Prodrug conversion in carboxylesterase 1 knockout C57BL/6 mouse plasma assessed as increase in 2,6-Dimethoxy-4-(4-phenyl-5-thiophen-2-yl-1H-imidazol-2-yl)phenol release at 10 mg/kg, po administered as single dose measured after 2 hrs by LC-MS/MS analysis; type: ADME, organism-based; conditions: in vivo
[27] = Prodrug conversion in carboxylesterase 1 knockout C57BL/6 mouse brain assessed as increase in 2,6-Dimethoxy-4-(4-phenyl-5-thiophen-2-yl-1H-imidazol-2-yl)phenol release at 10 mg/kg, po administered as single dose measured after 2 hrs by LC-MS/MS analysis; type: ADME, organism-based; conditions: in vivo
[28] = Stability in carboxylesterase 1 knockout C57BL/6 mouse assessed as intact compound level at 10 mg/kg, po administered as single dose measured upto 8 hrs by LC-MS/MS analysis; type: ADME, organism-based; conditions: in vivo, read-out: Stability
[29] = Prodrug conversion in carboxylesterase 1 knockout C57BL/6 mouse assessed as increase in 2,6-Dimethoxy-4-(4-phenyl-5-thiophen-2-yl-1H-imidazol-2-yl)phenol release at 10 mg/kg, po administered as single dose measured after 2 hrs by LC-MS/MS analysis; type: ADME, organism-based; conditions: in vivo
[30] = Ratio of prodrug conversion in carboxylesterase 1 knockout C57BL/6 mouse brain to plasma assessed as 2,6-Dimethoxy-4-(4-phenyl-5-thiophen-2-yl-1H-imidazol-2-yl)phenol release at 10 mg/kg, po administered as single dose measured after 2 hrs by LC-MS/MS analysis; type: ADME, organism-based; method in brief: as §2

| SMILES | Stability [1] | Stability [2] | Stability [3] | also measured |
| --- | --- | --- | --- | --- |
| CCC1CCCC(CC)N1C(=O)Oc1c(OC)cc(-c2nc(-c3ccccc3)c(-c3cccs3)[nH]2)cc1OC (centres undefined) | 90% | 51% | 78% |  |
| COc1cc(-c2nc(-c3ccccc3)c(-c3cccs3)[nH]2)cc(OC)c1OC(=O)N1CCC(N2CCCCC2)CC1 | 48% |  | 90% | Drug metabolism [4]: 72.3 nM; concentration at 8 h [5]: 195 nM; concentration at 8 h [6]: 86.5 nM; Tmax [7]: 60 min; Tmax [8]: 60 min; half-life [9]: 84 min; half-life [10]: 180 min; Cmax [11]: 148.9 pmol·h/g; Cmax [12]: 403 pmol·h/g; AUC [13]: 273.4 pmol·h/g; AUC [14]: 187.1 pmol·h/g |
| COc1cc(-c2nc(-c3ccccc3)c(-c3cccs3)[nH]2)cc(OC)c1OP(=O)(O)O | 102% | 55% | 91% |  |
| COc1cc(-c2nc(-c3ccccc3)c(-c3cccs3)[nH]2)cc(OC)c1OC(=O)C(C)(C)C | 93% | 0% | 1% |  |
| COc1cc(-c2nc(-c3ccccc3)c(-c3cccs3)[nH]2)cc(OC)c1OC(=O)N1C2CCC1CC(N1CCCCC1)C2 (centres undefined) | 84% | 78% | 87% |  |
| COc1cc(-c2nc(-c3ccccc3)c(-c3cccs3)[nH]2)cc(OC)c1OC(C)=O | 6% | 0% | 28% |  |
| COc1cc(-c2nc(-c3cccs3)c(-c3ccccc3)[nH]2)cc(OC)c1O | 89% | 98% | 103% | concentration [15]: 23 nM; Activity [16]: 4.9 nM; Kp at 2 h [17]: 0.1; Tmax [18]: 30 min; Tmax [19]: 30 min; half-life [20]: 27.6 min; half-life [21]: 37.8 min; Cmax [22]: 307 nM; Cmax [23]: 60 pmol/g; AUC [24]: 0.27 µM·h; AUC [25]: 52.8 pmol·h/g |
| COc1cc(-c2nc(-c3ccccc3)c(-c3cccs3)[nH]2)cc(OC)c1OCOP(=O)(O)O | 1% | 21% | 96% |  |
| COc1cc(-c2nc(-c3ccccc3)c(-c3cccs3)[nH]2)cc(OC)c1OC(=O)C1=CN(C)C=CC1 | 46% | 22% | 52% | Drug metabolism [26]: 28.3 nM; Drug metabolism [27]: 2.2 nM |
| COc1cc(-c2nc(-c3ccccc3)c(-c3cccs3)[nH]2)cc(OC)c1OC(=O)OC(OC(=O)C(C)(C)C)c1ccccc1 (centres undefined) | 69% | 80% | 83% |  |
| CCCCCN(C)C(=O)Oc1c(OC)cc(-c2nc(-c3ccccc3)c(-c3cccs3)[nH]2)cc1OC | 86% | 85% | 50% |  |
| COc1cc(-c2nc(-c3ccccc3)c(-c3cccs3)[nH]2)cc(OC)c1OC(=O)N(C)C | 100% | 100% | 96% | concentration at 8 h [28]: 4300 nM; Drug metabolism [29]: 540.9 nM |
| CCCCCNC(=O)Oc1c(OC)cc(-c2nc(-c3ccccc3)c(-c3cccs3)[nH]2)cc1OC | 68% | 83% | 60% |  |
| COc1cc(-c2nc(-c3ccccc3)c(-c3cccs3)[nH]2)cc(OC)c1OC(=O)N1C2CCCC1CC2 | 76% | 95% | 85% |  |
| CCCCCC(=O)Oc1c(OC)cc(-c2nc(-c3ccccc3)c(-c3cccs3)[nH]2)cc1OC | 63% | 1% | 13% | Drug metabolism [26]: 355 nM; Drug metabolism [27]: 36.5 nM; BPR [30]: 0.1 |
| CCCCCCCNC(=O)Oc1c(OC)cc(-c2nc(-c3ccccc3)c(-c3cccs3)[nH]2)cc1OC | 84% | 97% | 60% |  |
| COc1cc(-c2nc(-c3ccccc3)c(-c3cccs3)[nH]2)cc(OC)c1OCOP(=O)(O)OCOC(=O)OC(C)C | 79% | 11% | 100% |  |
